Target: D(2) dopamine receptor (Rattus norvegicus, UniProt P61169)
Assay: In vitro for the binding affinity against dopamine receptor D2 by using [3H](-)-sulpiride as radioligand in rat striatum.
Assay type: tissue-based
Outline: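 Displacement of [³H]-(-)-sulpiride from rat striatal homogenates. Values are reported as -log₁₀(IC₅₀), the mean of two to three independent determinations. Values without error limits are the mean of two independent experiments.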

Sequence of D(2) dopamine receptor (P61169 whole entry): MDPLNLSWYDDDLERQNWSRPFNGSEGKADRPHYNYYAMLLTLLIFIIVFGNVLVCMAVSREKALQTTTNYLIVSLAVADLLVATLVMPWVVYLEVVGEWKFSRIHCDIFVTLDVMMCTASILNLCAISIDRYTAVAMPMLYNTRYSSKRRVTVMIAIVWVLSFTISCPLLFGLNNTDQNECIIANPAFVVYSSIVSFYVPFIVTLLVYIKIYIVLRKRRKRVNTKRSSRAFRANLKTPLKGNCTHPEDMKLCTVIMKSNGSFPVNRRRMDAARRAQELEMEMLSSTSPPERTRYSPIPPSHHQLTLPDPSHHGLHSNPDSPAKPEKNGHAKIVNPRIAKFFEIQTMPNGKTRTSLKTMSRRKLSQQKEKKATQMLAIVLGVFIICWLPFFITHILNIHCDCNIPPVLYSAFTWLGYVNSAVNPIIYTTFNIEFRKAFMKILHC

Row | IC50 | SMILES
1 | 2.51 µM | CCCCN1CCC2(CCCCc3ccccc32)CC1
2 | 2.04 µM | CCCCCCN1CCC2(CCCc3ccccc32)CC1
3 | 17 µM | CC(C)=CCN1CCC2(CCc3ccccc32)CC1
4 | 6.61 µM | c1ccc2c(c1)CCC21CCN(CC2CCCCC2)CC1
5 | 5.5 µM | CCCCCCN1CCC2(CCc3ccccc32)CC1
6 | 5.5 µM | CC(C)=CCN1CCC2(CCCc3ccccc32)CC1

Second part, the molecule before the results:

Row | SMILES | IC50
7 | c1ccc2c(c1)CCCC21CCN(CC2CCCCC2)CC1 | 1.95 µM
8 | c1ccc(CN2CCC3(CCc4ccccc43)CC2)cc1 | 0.891 µM
9 | COc1ccc(CN2CCC3(CCCc4ccccc43)CC2)cc1 | 0.12 µM
10 | c1ccc(CN2CCC3(CCCCc4ccccc43)CC2)cc1 | 3.72 µM
11 | CCCCN1CCC2(CCc3ccccc32)CC1 | 3.98 µM
12 | COc1ccc(CN2CCC3(CCc4ccccc43)CC2)cc1 | 0.617 µM
13 | CCCCN1CCC2(CCCc3ccccc32)CC1 | 11 µM
14 | Cc1ccc(CN2CCC3(CCCc4ccccc43)CC2)cc1 | 0.174 µM

Reference: ChEMBL document CHEMBL1126060, “Spiropiperidines as high-affinity, selective sigma ligands” (J Med Chem, 1992)
